The sample as a whole holds a higher share of hits than the screen did.
AP ELISA ortho = alternative pathway complement inhibition, orthogonal assay; actives 0.08% (n = 62,000); AID 1235; inhibition, % at 5 µM; Human serum alternative complement pathway, LPS-coated ELISA, C3 deposition; tested in compound mixtures;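 active = inhibition above 30% in each of the two pooled mixtures holding the compound, so the lower value exceeds 30%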;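 also: 0% = serum in Mg-EGTA without compound and 100% = EDTA serum blank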
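Test system: human serum alternative complement pathway, C3 deposition on LPS-coated wells; also added: Plate-bound LPS; doses: 5 µM per compound in ten-compound mixtures; schedule: 1 h at 37 °C; detection: Anti-C3 ELISA, OD 450 nm; evaluation: percent inhibition of C3 deposition onto LPS; repeats: two pool placements per compound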
D1 allo mod = allosteric modulators of human D1 dopamine receptor; HEK293 D1, CRE-luciferase, dopamine EC30 potentiation; actives deviate in either direction; B-score at 10 µM; actives 5.9% (n = 58,000);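 active = luminescence count or its row- and column-corrected plate score outside the 99.7% band of the plate's sample wells, on either side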
WNV protease inh = inhibitors of West Nile virus NS2B-NS3 protease; actives 0.18% (n = 65,000); AID 577; P06935; z-score (no concentration beside the values); WNV NS2B-NS3 protease, fluorogenic substrate Ex360/Em465; stronger effect = lower value; in the data active = z-score below about -3
Target sequence (P06935 1371-1501 limits assumed): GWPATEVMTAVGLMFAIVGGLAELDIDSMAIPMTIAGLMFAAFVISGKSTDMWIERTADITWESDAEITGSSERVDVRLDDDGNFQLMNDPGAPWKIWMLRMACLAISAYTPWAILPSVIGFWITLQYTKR
Target sequence (P06935 1502-1679 limits assumed): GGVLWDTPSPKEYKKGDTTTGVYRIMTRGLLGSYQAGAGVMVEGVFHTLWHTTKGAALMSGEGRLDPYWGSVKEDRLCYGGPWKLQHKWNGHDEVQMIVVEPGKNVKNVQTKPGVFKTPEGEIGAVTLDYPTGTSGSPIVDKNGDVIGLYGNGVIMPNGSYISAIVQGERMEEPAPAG
hDAT+cocaine = human DAT dopamine uptake with cocaine, either direction; B-score at 10 µM; AID 449768; Q01959; actives 1.3% (n = 110,000); LLC-PK1 hDAT cells, [14C]-dopamine uptake with cocaine IC80; actives deviate in either direction;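 active = Z score or B-score, a plate-position-corrected score, falls beyond the plate's 99.7% confidence bounds, in either direction; inactive = both scores lie inside the 99.7% bounds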;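 also: scored against the spread of the other compound wells on the same plate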
D1 PAM confirm = D1 receptor (human) allosteric modulation, confirmed; AID 642; luminescence at 10 µM; HEK293 D1 CRE-luciferase, dopamine EC30 potentiation; stronger effect = higher value; actives 88% (n = 2,200); shares compounds with D1 allo mod;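 active = luminescence in either of two replicates above the same-plate mean plus 3 SD of the low-dose dopamine control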
D1 no dopamine = secondary test of D1 modulators: activity without dopamine. actives 0.8% (n = 1,900). shares compounds with D1 allo mod. luminescence at 10 µM. HEK293 D1 CRE-luciferase, luminescence, no dopamine; stronger effect = higher value; in the data active = luminescence above about 3900
Isoprot counter = isoproterenol response counter-screen activity for D1 modulators. shares compounds with D1 allo mod. HEK293 D1 CRE-luciferase, isoproterenol EC30 counter-screen; stronger effect = higher value. luminescence at 10 µM. actives 63% (n = 2,200). AID 647;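 active = luminescence in either replicate above plate mean of wells with a partly effective reference agonist dose plus 3 SD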;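 also: isoproterenol raises cAMP through native beta-adrenoceptor Gs so signal bypasses D1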
Numbers without * were called inactive; x = no result shown.

SMILES	AP ELISA ortho	D1 allo mod	WNV protease inh	hDAT+cocaine	D1 PAM confirm	D1 no dopamine	Isoprot counter
CCOC(=O)c1[nH]c2ccc(OC)cc2c1NC(=O)CN1CCSCC1	-7.1	2.3*	1.32	0.342	6220*	1352	3496*
O=C(CSc1nnc(-c2ccccc2Br)o1)N1CCc2ccccc2C1	4.0	9.92*	1.29	2.88*	18392*	1512	3928*
CC1CCCCN1c1nc(-c2ccncc2)nc2ccccc12 (stereo unspecified)	7.8	12.7*	1.1	0.113	8444*	1504	3480*
CCc1ccc(C2CC(c3ccc(F)cc3)Nc3nc(N)nn32)cc1 (stereo unspecified)	15.6	0.17	2.55	0.123	x	x	x
CCCCOC(=O)c1ccc(NC(=O)C2CCCO2)cc1 (stereo unspecified)	18.3	0.147	-1.12	2	x	x	x
CCOC(=O)c1[nH]cnc1C(=O)Nc1ccccn1	13.1	3.97*	-0.66	0.00102	10664*	1452	2932
CCC(C)Nc1c2c(nc3c(-c4ccccc4)c(C)nn13)CCC2 (stereo unspecified)	x	x	x	0.378	x	x	x
C#Cc1ccc([C@@H]2C=C(C(=O)O)O[C@H](OCc3ccc(CO)cc3)C2)cc1	x	x	x	-0.166	x	x	x
COc1cc([N+](=O)[O-])ccc1NC(=O)CCCOc1cccc(C)c1	x	x	x	-0.17	x	x	x
COc1ccc(Cc2nn3c(-c4ccccc4Br)nnc3s2)cc1	26.8	5.38*	1.07	0.978	8536*	1392	4900*
O=C(Nc1ccccc1C(=O)NCc1ccco1)c1ccccc1	6.3	5.3*	-0.41	-0.275	10828*	x	2924*
Cc1ccc(-n2ncc3c(NCCCn4ccnc4)ncnc32)c(C)c1	19.2	x	-1.13	0.00561	x	x	x
Nc1nc2n(n1)C(c1ccccc1)CC(c1ccc(F)cc1)N2 (stereo unspecified)	2.6	6.03*	1.77	2.11	11012*	1632	5680
Cn1c(SCC(=O)Nc2cc(=O)n(C)c(=O)n2C)nnc1C12CC3CC(CC(C3)C1)C2	-4.1	x	2.07	x	x	x	x
CC1CCN(C(=O)Cn2c(=O)n(Cc3ccc4c(c3)OCO4)c(=O)c3ccccc32)CC1	9.6	x	0.64	0.972	x	x	x
CNc1nc(SC)nc(N2CCOCC2)n1	0.7	10.9*	0.3	-0.784	17184*	2056	3676*
O=C(NCc1cccnc1)[C@@H]1CC=C[C@@H]2CCN(Cc3ccccc3)C(=O)[C@@H]21	x	x	x	0.0968	x	x	x
Cc1ccnc(NC2(C(F)(F)F)N=C(c3ccccc3)NC2=O)c1 (stereo unspecified)	x	x	x	-0.983	x	x	x
Cc1cc(N2CCOCC2)nc(SCc2ccc(Cl)cc2Cl)n1	x	x	x	0.152	x	x	x
Cc1ccc(-n2c(=O)cc(N3CC(C)CC(C)C3)[nH]c2=O)cc1 (stereo unspecified)	11.0	3.58*	0.69	-1.49	3236*	1556	3572
CN(C(=O)c1ccco1)c1nc2c(s1)CCCC2	x	x	x	0.241	x	x	x
Cc1cc(C)c(C#N)c(SCc2ccc(C#N)cc2)n1	12.7	7.4*	-0.13	-1.39	7996*	1632	2780
Nc1nc2n(n1)C(c1ccco1)CC(c1ccccc1)N2 (stereo unspecified)	x	13.5*	-1.31	0.411	20620*	1600	4180*
O=S(=O)(Nc1ccc(S(=O)(=O)N2CCCCC2)cc1)c1ccc(Br)s1	4.4	-0.895	-1.11	-2.11	x	x	x
CCn1c(=S)sc2c(=O)n(-c3ccccc3)c(SC)nc21	19.8	1.17	-1.03	0.697	x	x	x
SMILES	AP ELISA ortho	D1 allo mod	WNV protease inh	hDAT+cocaine	D1 PAM confirm	D1 no dopamine	Isoprot counter
N#CC1=C(N)n2c(s/c(=C\c3ccco3)c2=O)=C(C#N)C1c1ccco1 (stereo unspecified)	3.5	11.9*	0.39	0.846	14056*	1704	3716
CCOC(=O)c1[nH]c2cc(OC)c(OC)cc2c1NC(=O)CN(C)C1CCCCC1	9.6	4.32*	0.74	2.16	10140*	1444	3920*
CCCSc1nnc(-c2c[nH]c3ccccc23)n1CC	8.6	-0.165	-0.47	0.664	x	x	x
O=C(CSc1nnnn1-c1ccccc1)N1CCc2ccccc2C1	7.9	5.38*	-0.21	-0.64	5840*	x	2452
Cc1cc(C(c2nnnn2Cc2ccccc2)N2CCOCC2)c(C)n1-c1ccc2c(c1)OCO2 (stereo unspecified)	7.0	-0.0307	0.61	1.06	x	x	x
Brc1ccccc1-c1nnc2sc(-c3ccc4c(c3)OCCO4)nn12	15.8	3.75*	-0.29	0.686	7796*	1760	3484*
CN1CCN(c2ccccc2NC(=O)c2cccc(OCc3ccccc3)c2)CC1	14.4	-1.95	1.17	1.05	x	x	x
CCCCCCOC(=O)Cc1c(C)nc(-c2ccccc2)[nH]c1=O	x	x	x	-0.75	x	x	x
COC(=O)c1cc(CSc2nnc(NC3CCCCC3)s2)oc1C	-3.4	9.99*	-0.64	0.101	10504*	1400	2860*
CCSc1nc2ccccc2n1CCOc1ccccc1	x	x	x	-0.029	x	x	x
Cc1ccc(Nc2nc(N)nc(CSCCO)n2)cc1	x	x	x	-0.616	x	x	x
COc1ccc(C2CC(=O)c3cnc(NC(=O)c4ccccc4)nc3C2)cc1OC (stereo unspecified)	4.3	4.57*	-0.24	-0.761	9012*	1692	3456*
Nc1nc(CSCc2ccccc2)nc(N2CCOCC2)n1	2.3	4.33*	0.03	0.248	12172*	1852	5012*
Nc1nc2n(n1)C(c1cccc(Br)c1)CC(c1ccc(F)cc1)N2 (stereo unspecified)	2.1	14.3*	-0.44	-0.382	13072*	1584	4192*
COC(=O)C1=C[C@@H](C(=O)OC)[C@@H]2C3=C(C(=O)[C@]2(C)NC(=O)c2ccccc2)[C@H](C)n2c(=O)n(-c4ccccc4)c(=O)n2[C@@H]3C1	x	x	x	0.662	x	x	x
Cc1noc(C)c1CSCC(=O)OCC(=O)NC1CCCCC1	8.7	0.00547	0.28	x	x	x	x
O=C(CCn1c(=O)oc2ccccc21)Nc1cccc(Cl)c1	24.4	14*	-0.06	0.0422	6680	1488	2256
CC(=O)C(C)Oc1ccc2c3c(c(=O)oc2c1C)CCCC3 (stereo unspecified)	-8.3	3.17*	-0.82	x	9268*	1608	4820*
O=C(CCN1C(=O)C2C3C=CC(C4CC34)C2C1=O)Oc1cccc2cccnc12 (stereo unspecified)	x	x	x	-1.21	x	x	x
CCNc1nc(NC(C)C)nc(N(C#N)CCOc2ccc(Cl)cc2Cl)n1	6.1	3.19*	-0.45	0.3	11108*	1056	3116*
COc1ccc(C(=O)COC(=O)CSCc2c(C)noc2C)cc1OC	17.5	7.58*	0.12	-0.148	17860*	1868	4232*
COC(=O)Nc1c(-c2ccccc2)nc2ccc(C)cn12	-4.9	3.05*	-1.26	0.441	6300	1728	2452
COc1c(Cl)cc(Cl)cc1C(=O)Nc1ccccc1N1CCN(C(C)=O)CC1	7.3	-0.336	0.19	x	x	x	x
COc1cccc(C2CC(c3ccc(F)cc3)Nc3nc(N)nn32)c1 (stereo unspecified)	20.8	0.586	1.53	0.343	x	x	x
COc1ccc(-c2nn3c(-c4ccccc4)nnc3s2)cc1	2.0	5.45*	1.14	0.31	11796*	1844	3672*
